Source: PubChem (several laboratories)
FN deposit inh = fibronectin deposition inhibition; 350,000 compounds, 0.086% hits; AH1F fibroblasts, Alexa488-fibronectin deposition fluorescence, overnight; inhibition, % at 12.6 µM; AID 743247;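 active = mean inhibition across replicates of 30% or more, regardless of how many single replicates reach that level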;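 note: positive control wells lacked labelled fibronectin entirely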
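Assay system: AH1F fibroblast monolayer, labelled fibronectin deposition. Amount: 10000 cells per well. Also added: labelled fibronectin 24 nM. Compound: single-point pinned compound. Incubation: cell attachment 1 h, compound and FN exposure overnight. Detection: fluorescence after three HBSS washes, excitation 485 nm, emission 525 nm. Read-out: inhibition of fibronectin deposition signal.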
LGR2 antag = inhibitors of bursicon-induced Drosophila LGR2 receptor cAMP signaling; AID 720647; HEK293 LGR2, CRE-luciferase, bursicon-stimulated, 4 h; 380,000 compounds, 0.35% hits; inhibition, % at 9.99 µM;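 active = drop in luminescence signal, shown as inhibition above about 50% in the replicate tests, limit read from the data, passing the limit was not always enough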;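 note: agonist challenge used bursicon conditioned medium at about half maximal strength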
Xi reactivation = X-chromosome reactivation activator | XiGFP mouse fibroblasts, % GFP-positive cells imaging, 3 d; cells co-treated with 5-aza-dC sensitizer; scaled so ellipticine positive control = 100% | activation, % at 7.58 µM | 360,000 compounds, 0.055% hits;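 active = mean normalized replicate activation at least 10% and every replicate at or above 10%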;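 note: 0% = median of on-plate neutral control wells and 100% = ellipticine 6 µM median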
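material = 68-5-11 XiGFP fibroblast line | medium = DMEM plus 5-aza-dC sensitizer | schedule = 3 days compound exposure | benchmarks = positive control ellipticine, 6 µM final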
TWEAK-Fn14 inh = inhibitors of TWEAK-Fn14 interaction signaling; TWEAK-stimulated Fn14 reporter cells, luciferase luminescence, 8 h; inhibition, % at 10 µM; AID 1159606; 360,000 compounds, 2% hits; in the data active = inhibition above about 50%
TROY signal inh = inhibitors of TROY-dependent NF-kB signaling; Q293 LMP1-TROYcd NF-kB luciferase reporter, 4 h; 360,000 compounds, 0.98% hits; inhibition, % at 10 µM;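 active = compounds whose plate-normalised and pattern-corrected inhibition of the luciferase reporter signal at the single screening dose is 50% or more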
EWS-Fli block = blocks EWS/Fli oncoprotein-driven transcription. 350,000 compounds, 0.67% hits. inhibition, % at 12.6 µM. A673 NR0B1-luciferase reporter, viability-normalised;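 active = mean inhibition of at least 50% after viability correction, with every replicate also passing that limit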;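 note: firefly luciferase signal divided by Alamar Blue viability fluorescence both relative to DMSO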
DNA binding = small molecule DNA binding by fluorescence polarization; AC35, µM (titrated, usually from 68 µM), for inactives: top-dose activity change, negative = DNA binding; shares compounds with EWS-Fli block; salmon sperm DNA acridine orange fluorescence polarization; 640 compounds, 2% hits;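 active = fitted curve reaches a 35% signal fall AC35 below twice the sample's top valid tested dose, actives reach about 48 µM in these data; inactive = the rest, including activity in the rising direction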;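 note: lower polarization ratio signals compound binding to DNA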
* marks the source's active call; other numbers are inactive results; ! = a repeat was not active. Shown are actives, neighbours in structure and some others; about 2.3% of the full set was active somewhere.

What do the screens show for `C[C@@H]1CN([C@H](C)CO)C(=O)c2cc(NC(=O)Nc3ccccc3)ccc2O[C@@H]1CN(C)Cc1ccc(C(=O)Nc2ccccc2N)cc1`?
LGR2 antag: 4; Xi reactivation: 1; EWS-Fli block: 55*; DNA binding: -11%

How did COC(=O)Cc1[nH]n(-c2nc3ccccc3s2)c(=O)c1C(C)=Nc1ccc(C)cc1 do in these assays?
FN deposit inh: 0; LGR2 antag: 53*; Xi reactivation: 0; TWEAK-Fn14 inh: 91*; TROY signal inh: 82*; EWS-Fli block: 77*; DNA binding: 4%

What do the screens show for `C[C@@H]1CN([C@H](C)CO)C(=O)c2cc(NC(=O)CCCN(C)C)ccc2O[C@@H](C)CCCCO[C@H]1CN(C)S(=O)(=O)c1ccc(Cl)cc1`?
LGR2 antag: 32; Xi reactivation: 0; EWS-Fli block: -1

Results for Cc1c(-c2nc(-c3ccc(C(C)(C)C)cc3)no2)n(C)oc1=O ?
FN deposit inh: 7; LGR2 antag: -8; Xi reactivation: 0; TWEAK-Fn14 inh: -39; TROY signal inh: -63; EWS-Fli block: 56*; DNA binding: 3.5µM*

Results for CCOc1ccc(N=C2C(=O)Nc3ccc(C)c(Br)c32)cc1 ?
FN deposit inh: -13; LGR2 antag: -3; Xi reactivation: 0; TWEAK-Fn14 inh: 10; TROY signal inh: -31; EWS-Fli block: 52*; DNA binding: -8%

What do the screens show for `C[C@@H]1CN([C@H](C)CO)C(=O)Cc2cc(N(C)C)ccc2O[C@H]1CN(C)Cc1ccc(C(=O)Nc2ccccc2N)cc1`?
FN deposit inh: -3; LGR2 antag: -4; Xi reactivation: 2; EWS-Fli block: 59*; DNA binding: -9%

Results for Cc1ccc(OCC(=O)NC2=NCCS2)cc1 ?
TWEAK-Fn14 inh: 24; TROY signal inh: -5

Results for C[C@@H]1CN([C@@H](C)CO)C(=O)c2cc(N(C)C)ccc2O[C@H]1CN(C)Cc1ccc(C(=O)Nc2ccccc2N)cc1 ?
FN deposit inh: -13; LGR2 antag: 9; Xi reactivation: 2; EWS-Fli block: 63*; DNA binding: -7%

What do the screens show for `Cc1ccc(S(=O)(=O)N[C@@H]2CC[C@H](CCNC(=O)C3CC3)O[C@@H]2CO)cc1`?
FN deposit inh: -4; LGR2 antag: 5; Xi reactivation: 0; EWS-Fli block: 2

What do the screens show for `CCCCC[C@H](C)N1C[C@H](COCc2ccccc2)Oc2cc(N3CC[C@@H](N(C)C)C3)ccc2S1(=O)=O`?
FN deposit inh: 4; LGR2 antag: -2; Xi reactivation: 0; TWEAK-Fn14 inh: -8; TROY signal inh: 12; EWS-Fli block: 59*; DNA binding: -4%

How did Cc1cc(C)nc(NC(=O)/C=C/c2cccs2)c1 do in these assays?
LGR2 antag: -97; TWEAK-Fn14 inh: -2; TROY signal inh: -38; EWS-Fli block: -83

What do the screens show for `N#C/C(=C\c1ccccc1[N+](=O)[O-])C(=O)NC1CCCCC1`?
FN deposit inh: 4; LGR2 antag: 23; Xi reactivation: 0; TWEAK-Fn14 inh: -13; TROY signal inh: -15; EWS-Fli block: 5

Results for CN(C)S(=O)(=O)c1ccc(C(=O)NCCS(=O)(=O)N2CCN(c3ccc(F)cc3)CC2)cc1 ?
FN deposit inh: 1; LGR2 antag: 4; Xi reactivation: 0; TWEAK-Fn14 inh: 28; TROY signal inh: 6; EWS-Fli block: 8

What do the screens show for `Cc1csc(SCC(=O)NCc2ccccc2)n1`?
FN deposit inh: -2; LGR2 antag: 5; Xi reactivation: 0; TWEAK-Fn14 inh: 15; TROY signal inh: 2; EWS-Fli block: 4

Results for O=C(Nc1ccc(NC(=O)c2cc3ccccc3o2)cc1)c1ccc2c(c1)OCCO2 ?
FN deposit inh: 3; LGR2 antag: 1; Xi reactivation: 0; TWEAK-Fn14 inh: -22; TROY signal inh: 26; EWS-Fli block: 58*; DNA binding: -2%

How did C[C@H](CO)N1C[C@H](C)[C@@H](CN(C)S(=O)(=O)c2ccccc2)Oc2cc(Br)ccc2S1(=O)=O do in these assays?
FN deposit inh: -4; LGR2 antag: 2; Xi reactivation: 0; EWS-Fli block: 1

What do the screens show for `COc1ccc(NC(=O)N2CCCCN3[C@@H](CO)[C@H](c4ccc(C5=CCCCC5)cc4)[C@@H]3C2)cc1`?
LGR2 antag: -9; Xi reactivation: 0; EWS-Fli block: 71*; DNA binding: -2%

How did C=C1C(=O)OC2C1CCC(C)C1C=CC(=O)C12C (stereo unspecified) do in these assays?
FN deposit inh: 9; LGR2 antag: 0; Xi reactivation: 1; TWEAK-Fn14 inh: 48; TROY signal inh: 2; EWS-Fli block: 56*; DNA binding: 7%

What do the screens show for `C[C@H]1CN([C@@H](C)CO)C(=O)c2cccc(NC(=O)c3ccc(-c4nccs4)cc3)c2O[C@@H]1CN(C)Cc1ccc(C(=O)Nc2ccccc2N)cc1`?
LGR2 antag: 9; Xi reactivation: 0; EWS-Fli block: 52*; DNA binding: 7%

What do the screens show for `CC(C)C#Cc1ccc([C@H]2[C@@H](CO)N3C(=O)CN(S(=O)(=O)c4ccccc4)C[C@H]23)cc1`?
FN deposit inh: -10; LGR2 antag: 8; Xi reactivation: 0; EWS-Fli block: -8

What do the screens show for `COC(=O)c1ccc(O)cc1`?
FN deposit inh: 7; LGR2 antag: -10; Xi reactivation: 0; TWEAK-Fn14 inh: 4; TROY signal inh: 14; EWS-Fli block: 3

How did CC(C)(C)[S@](=O)N1Cc2cc(C(=O)NCC(F)(F)F)nc(-c3cccc(-c4cccc(F)c4)c3)c2[C@@H]1CCO do in these assays?
FN deposit inh: 8; LGR2 antag: 13; Xi reactivation: 0; EWS-Fli block: 55*; DNA binding: -2%

Results for CC1CCN(c2ncnc3c2cnn3-c2ccccc2)CC1 ?
FN deposit inh: 0; LGR2 antag: -59; Xi reactivation: 0; TWEAK-Fn14 inh: -5; TROY signal inh: 14; EWS-Fli block: -6

How did COc1ccccc1NC(=O)Nc1ccc(Cl)c(S(=O)(=O)Nc2ccccc2OC)c1 do in these assays?
FN deposit inh: 1; LGR2 antag: 4; Xi reactivation: 0; TWEAK-Fn14 inh: 30; TROY signal inh: 13
